Series [1] relates to H727 cells. In words: Cell viability assay. It counts as cell-based.
For series [2], the system named is primary MM cells. In words: Cell viability of primary MM cells. The format is cell-based, human. Conditions: 48 h; for Cytotoxic effects in primary MM samples, Btz-resistant versus PI-naïve: 10 μM, nine samples, Figure 5B,C. In outline: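 Bone-marrow aspirates from patients; CD138+ plasma cells isolated by positive bead selection, purity checked by flow cytometry. Donors were six Btz/Cfz-naïve and eight relapsed on Btz. Plated 20 000 cells/well in IMDM with 10% FBS. Exposed to test compound (50 nM or 10 μM) for 48 h. Percentage viable cells measured by CellTiter-Glo luminescence.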

The subject of series [3] is Cfz-resistant RPMI8226 cells. In words: Cell viability assay. It counts as cell-based, human. In outline: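 Resistant RPMI8226 subline derived by stepwise Cfz exposure up to 80 nM over ~6 months, kept in 80 nM, then grown Cfz-free ~1 week before assay. Parental and resistant cells in RPMI1640/10% FBS, plated 10 000/well; compounds added 24 h after plating. MTS read after 72 h. IC50 by nonlinear regression; triplicates, or three independent experiments for the reference.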

The nature of series [4]: In vitro metabolic stability in rat liver homogenates. The format is in vitro ADME. Conditions: 1 μM, 5, 10 and 20 min, 37 °C, Figure 8B. In outline: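 Livers from 8-week-old male Sprague-Dawley rats, PBS-washed and homogenized in five-fold volume PBS (pH 7.4) per gram. Homogenate prewarmed to 37 °C, spiked to 1 μM final, n = 3. Samples taken at 0, 5, 10 and 20 min, quenched in four-fold ice-cold acetonitrile with 0.5 μM chlorpropamide internal standard. Remaining drug quantified by LC-MS/MS (positive-ion SRM).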

In series [5] the target is β1i/LMP2 of human 20S immunoproteasome (Homo sapiens, UniProt P28065). The experiment in a line: Enzyme kinetics assay, β1i/LMP2 activity of purified human 20S immunoproteasome. It counts as biochemical. To be noted: 20S purified immunoproteasome, Figure 7. The procedure, abridged: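 Purified human 20S immunoproteasome in pH 8.0 Tris-HCl buffer (0.5 mM EDTA, 0.035% SDS), incubated 1 h with graded inhibitor concentrations. LMP2 activity measured with Ac-PAL-AMC (100 μM final) by AMC fluorescence (360/460 nm) every minute for 1 h. Linear-regression initial rates normalized to vehicle control; IC50 by nonlinear fit.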

Series [6] deals with proteasome chymotrypsin-like (CT-L, β5/β5i) activity. The format is biochemical, human. To be noted: RPMI8226 cell lysate, Figure 7. The procedure, abridged:
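RPMI 8226 lysate in 20 mM Tris-HCl, 0.5 mM EDTA, 0.035% SDS, pH 8.0, preincubated 1 h with a range of inhibitor concentrations. Suc-LLVY-AMC added at 100 μM final. AMC fluorescence (ex 360/em 460 nm) read each minute for 1 h. Initial slopes normalized to vehicle wells; IC50 from nonlinear regression.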

The conditions of series [7]: in vivo; cited from earlier work.
Series [8] concerns β1i subunit. Conditions: cited from earlier work.
The test system of series [9] is β5 subunit. To be noted: cited from earlier work.
[10] abbreviates: 72-h IC50 values, H727 versus H23, Figure 3B.

Residues, ends and D or L forms follow the SMILES beside them. *: point of attachment. Cbz = O=C(OCc1ccccc1)*; Boc = CC(C)(C)OC(=O)*; OBn = c1ccc(CO*)cc1; OtBu = CC(C)(C)O*

Take `CC(C)C[C@@H](C=O)NC(=O)[C@H](CC(C)C)NC(=O)[C@H](CC(C)C)NC(=O)OCc1ccccc1` [MG-132] (Cbz-Leu-Leu-Leu-aldehyde): the “Cytotoxicity in H727 cells compared with H23 cells” value in series [1] (setting [10]) is “comparable cytotoxicity in H727 and H23 cells”.
Take `CCCCCCC(=O)N[C@@H](CO)C(=O)N[C@@H](CC(C)C)C(=O)[C@@]1(COCOCCOC)CO1` [UK102]: the “Cytotoxic effects in primary MM samples, Btz-resistant versus PI-naïve” value in series [2] is listed as “similar”.
`CC(C)(C)OC(=O)N[C@@H](CC(=O)OCc1ccccc1)C(=O)N[C@@H](CCCCNC(=O)OCc1ccccc1)C(=O)OC(C)(C)C` [reversin 121] (Boc-Asp(OBn)-Lys(Cbz)-OtBu): the “Restoration of Cfz sensitivity by P-gp inhibitor” value in [3] (Cfz-resistant RPMI8226, Supporting Information S2) was “almost completely restored Cfz sensitivity”.
For `CC(=O)N[C@@H](CSC(=O)[C@]1([C@@H](O)C(C)C)NC(=O)[C@H](C)[C@@H]1O)C(=O)O` [lactacystin], the “Cytotoxicity in H727 cells compared with H23 cells” value in series [1] (setting [10]) is listed as “not as effective in H727 cells as in H23 cells”.
Turning to `CC(C)C[C@H](NC(=O)[C@H](CCc1ccccc1)NC(=O)CN1CCOCC1)C(=O)N[C@@H](Cc1ccccc1)C(=O)N[C@@H](CC(C)C)C(=O)[C@@]1(CO)CO1` [Compound 9, (S)-N-((S)-1-((S)-1-((R)-2-(Hydroxymethyl)oxiran-2-yl)-4-methyl-1-oxopentan-2-ylamino)-1-oxo-3-phenylpropan-2-yl)-4-methyl-2-((S)-2-(2-morpholinoacetamido)-4-phenylbutanamido)-pentanamide], the “Metabolic stability compared with Cfz” value in [4] is “more stable than Cfz”. In addition, in series [3] (Cfz-resistant RPMI8226 cells, Figure 7), the “Improvement in potency as compared to Cfz” value is reported as “almost three-fold improvement in potency”. Further, in [5], the “IC50 against β1i activity compared with Cfz” value is on record as “IC50 values similar to that of Cfz”. The “IC50 against CT-L (β5/β5i) activity compared with Cfz” value in series [6] was “IC50 values similar to that of Cfz”.
As to `CC(C)C[C@H](NC(=O)[C@H](CCc1ccccc1)NC(=O)CN1CCOCC1)C(=O)N[C@@H](Cc1ccccc1)C(=O)N[C@@H](CC(C)C)C(=O)[C@@]1(C)CO1` [Cfz, carfilzomib], in series [3] (versus parental RPMI8226, 72 h MTS, Figure 4A), the “Increase in IC50 values in Cfz-resistant RPMI8226 cells” value is “greater than 35 fold”. In addition, in series [2] (50 nM, 14 donors, Figure 5A), the “Sensitivity of primary MM samples, Btz-relapsed versus PI-naïve patients” value is “tended to be less responsive to Cfz”. Also, the Plasma half-lives result in series [7] is “less than 1 h”.
With `CCCCCCC(=O)N[C@@H](C)C(=O)N[C@@H](CC(C)C)C(=O)[C@@]1(CO)CO1` [Compound 5, N-((S)-1-((S)-1-((R)-2-(Hydroxymethyl)oxiran-2-yl)-4-methyl-1-oxopentan-2-ylamino)-1-oxopropan-2-yl)heptanamide], the “Cytotoxic activity in cancer cell lines relative to UK101” value in series [1] (H23, H727 and Cfz-resistant RPMI8226 cells, MTS, Figure 6B) is recorded as “considerably improved the cytotoxic activity”.
In the case of `CC(C)C[C@H](NC(=O)[C@H](CCc1ccccc1)NC(=O)CN1CCOCC1)C(=O)N[C@@H](Cc1ccccc1)C(=O)N[C@@H](CC(C)C)C(=O)[C@@]1(COS(C)(=O)=O)CO1` [Compound 12, ((S)-2-((4S,7S,10S,13S)-10-Benzyl-7-isobutyl-15-methyl-1-morpholino-2,5,8, 11-tetraoxo-4-phenethyl-3,6,9, 12-tetraazahexadecanecarbonyl)oxiran-2-yl)methylmethane-sulfonate], in [1] (Cfz-resistant H727 cells, Figure 7), the “Potency against H727 cells compared with Cfz” value is “less potent than Cfz”. Further, the “IC50 against β1i activity compared with Cfz” value in series [5] is reported as “IC50 values similar to that of Cfz”. Moreover, the “IC50 against CT-L (β5/β5i) activity compared with Cfz” value in series [6] is on record as “IC50 values similar to that of Cfz”.
Turning to `CC(C)C[C@H](NC(=O)[C@H](Cc1ccccc1)NC(=O)c1cnccn1)B(O)O` [Btz, bortezomib], the “Cytotoxicity in H727 cells compared with H23 cells” value in series [1] (human, 72 h) is “comparable cytotoxicity in H727 and H23 cells”.
Consider `CCCCCCC(=O)N[C@@H](C)C(=O)N[C@@H](CC(C)C)C(=O)[C@@]1(CO[Si](C)(C)C(C)(C)C)CO1` [UK101], for which, in series [8], the “Inhibition of β1i subunit, concentration range” value is given as “nanomolar concentration ranges”. Also, the “Cytotoxic effects in primary MM samples, Btz-resistant versus PI-naïve” value in [2] is recorded as “similar”. In addition, the “Inhibition of β5 subunit (CT-L activity), concentration range” value in series [9] is recorded as “micromolar concentration ranges”.
